Experiments:
[1] = test system: CHO-AA8; assay: Growth inhibition activity was measured in repair proficient AA8 cells under aerobic conditions (4 hours drug exposure); type: functional, cell-based; conditions: Cricetulus griseus, CHO-AA8, 4 h
[2] = test system: CHO-AA8; assay: Activity to reduce the surviving fraction to 10% (CT10) was used as an inverse measure of cytotoxic potency in aerobic conditions; type: functional, Cricetulus griseus
In short: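 Clonogenic survival assay in magnetically stirred 10 mL suspensions of late-log AA8 cells (10⁶/mL) under continuous gassing with 5% CO₂ in air. Samples were removed periodically during drug exposure. CT₁₀ is the concentration × time giving 10% surviving fraction, used as an inverse measure of cytotoxicity.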

[3] = test system: UV4; assay: Growth inhibition activity was measured in repair deficient UV4 cells under aerobic conditions (4 hours drug exposure); type: functional, cell-based; conditions: Cricetulus griseus, UV4, 4 h
[4] = Ratio of activities reducing surviving fraction to 10% (T10) under aerobic vs hypoxic conditions; type: functional
In short: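 Late-log AA8 cells (10⁶/mL) in stirred 10 mL suspensions were gassed continuously with 5% CO₂ in air or in N₂, with periodic sampling for clonogenic survival. The time to 10% survival (T₁₀) was found under each gas at the same drug concentration. The value is the mean of air/N₂ T₁₀ ratios; errors are ranges (two determinations) or standard errors.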

Structure (SMILES)	IC50 [1] [µM]	CT10 [2] [µM·h]	IC50 [3] [µM]	Ratio [4]
O=C(O)CCCc1ccc(N(CCCl)OCCCl)cc1	456	>2400	176	
O=C(O)CCCc1ccc(N(CCCl)CCCl)cc1 [CHLORAMBUCIL]	38	85.2	1.2	1.28
O=C(O)CCCc1ccc(NCCCl)cc1	> 250	2080	90	1.26
